Key:
[1] = tested on: A549; experiment: Cytotoxicity against human A549 cells after 48 hrs by sulforhodamine B assay; type: functional; conditions: A549, 48 h
In short: (§1)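 Cells were grown in RPMI 1640 with 10% FBS and 2 mM L-glutamine, seeded at densities set by doubling time, and left 24 h before drug. Exposure was 48 h continuous at 0.1, 1, 10 and 100 µM, triplicate wells. Cells were fixed in cold 10% TCA for 60 min at 4 °C and stained with SRB. Bound dye was eluted with 10 mM Tris and read at 540 nm (690 nm reference). GI50 was the concentration halving net protein increase versus control.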

[2] = Cytotoxicity against human AW13516 cells after 48 hrs by sulforhodamine B assay; type: functional; in short: as §1
[3] = tested on: DNA; experiment: Binding affinity to calf thymus DNA at pH 7.0 at 20 uM after 36 hrs by thermal denaturation assay; type: nucleic-acid assay; conditions: Bos taurus
[4] = tested on: COLO 205; experiment: Cytotoxicity against human Colo205 cells after 48 hrs by sulforhodamine B assay; type: functional; conditions: COLO 205, 48 h; in short: as §1
[5] = tested on: KB; experiment: Cytotoxicity against human KB cells after 48 hrs by sulforhodamine B assay; type: functional; in short: as §1
[6] = tested on: A2780; experiment: Cytotoxicity against human A2780 cells after 48 hrs by sulforhodamine B assay; type: functional; conditions: A2780, 48 h; in short: as §1
[7] = tested on: MCF7; experiment: Cytotoxicity against human MCF7 cells after 48 hrs by sulforhodamine B assay; type: functional; conditions: MCF7, 48 h; in short: as §1
[8] = tested on: DNA; experiment: Binding affinity to calf thymus DNA at pH 7.0 at 20 uM after 18 hrs by thermal denaturation assay; type: nucleic-acid assay; conditions: Bos taurus
[9] = tested on: ZR-75-1; experiment: Cytotoxicity against human Zr-75-1 cells after 48 hrs by sulforhodamine B assay; type: functional; conditions: ZR-75-1, 48 h; in short: as §1
[10] = Cytotoxicity against human AW8507 cells after 48 hrs by sulforhodamine B assay; type: functional; conditions: AW8507, 48 h; in short: as §1
[11] = tested on: PC-3; experiment: Cytotoxicity against human PC3 cells after 48 hrs by sulforhodamine B assay; type: functional; conditions: PC-3, 48 h; in short: as §1
[12] = tested on: SiHa; experiment: Cytotoxicity against human SiHa cells after 48 hrs by sulforhodamine B assay; type: functional; in short: as §1
[13] = tested on: HOP-62; experiment: Cytotoxicity against human HOP62 cells after 48 hrs by sulforhodamine B assay; type: functional; conditions: HOP-62, 48 h; in short: as §1

Row | ΔTm [3] [°C] | ΔTm [8] [°C] | Compound | GI50 [1] [µM] | GI50 [2] [µM] | GI50 [4] [µM] | GI50 [5] [µM] | GI50 [6] [µM] | GI50 [7] [µM] | GI50 [9] [µM] | GI50 [10] [µM] | GI50 [11] [µM] | GI50 [12] [µM] | GI50 [13] [µM]
1 | 1.5 | 1.2 | COc1cc2c(cc1OCCCSc1nnc3n1S(=O)(=O)c1ccccc1N3c1ccccc1)N=C[C@@H]1CCCN1C2=O |  |  |  |  | 30 |  | 26 |  |  |  | 
2 | 1.5 | 1.3 | COc1cc2c(cc1OCCCCCSc1nnc3n1S(=O)(=O)c1ccccc1N3c1ccccc1)N=C[C@@H]1CCCN1C2=O | 30.3 | 1.78 | 25.6 | 2.46 | 2.01 |  | 24 | 2.48 | 2.4 | 2.3 | 2.35
3 | 0.7 | 0.6 | COc1cc2c(cc1OCCCCSc1nnc3n1S(=O)(=O)c1ccccc1N3c1ccccc1)N=C[C@@H]1CCCN1C2=O | 29.7 | 1.98 |  |  | 2.27 |  |  | 25.8 | 28.8 |  | 

Continued, compound first:

Row | Compound | ΔTm [3] [°C] | ΔTm [8] [°C] | GI50 [1] [µM] | GI50 [2] [µM] | GI50 [4] [µM] | GI50 [5] [µM] | GI50 [6] [µM] | GI50 [7] [µM] | GI50 [9] [µM] | GI50 [10] [µM] | GI50 [11] [µM] | GI50 [12] [µM] | GI50 [13] [µM]
4 | COc1cc2c(cc1OCCCCSc1nnc3n1S(=O)(=O)c1ccccc1N3C)N=C[C@@H]1CCCN1C2=O | 0.7 | 0.5 | 2.28 | 26.6 | 2.11 | 26.4 | 2.17 | 2.29 | 25.9 | 2.29 | 25.5 | 27 | 
5 | COc1cccc2c1C(=O)c1c(O)c3c(c(O)c1C2=O)C[C@@](O)(C(=O)CO)C[C@@H]3O[C@H]1C[C@H](N)[C@H](O)[C@H](C)O1 [DOXORUBICIN] |  |  |  | 0.1 | 0.14 | 1.72 | 0.16 | 0.17 |  | 0.17 |  | 0.18 | 0.14
6 | COc1cc2c(cc1OCCCSc1nnc3n1S(=O)(=O)c1ccccc1N3C)N=C[C@@H]1CCCN1C2=O | 1.7 | 1.5 | 2.29 | 2.24 | 1.93 | 2.38 | 1.83 | 2.06 | 2.19 | 2.24 | 2.15 | 2.12 | 2.13
7 | COc1cc2c(cc1OCCCCCSc1nnc3n1S(=O)(=O)c1ccccc1N3C)N=C[C@@H]1CCCN1C2=O | 2.6 | 2.4 | 2.45 | 1.95 | 2.19 | 25.6 | 1.92 |  | 28.5 | 0.22 | 25.5 | 27.9 | 
8 | COc1cc2c(cc1O)N=C[C@@H]1CCCN1C2=O | 0.7 | 0.7 |  |  |  |  |  |  |  |  |  |  | 
